These results are taken from ChEMBL document CHEMBL1629687, “Minigenome-based reporter system suitable for high-throughput screening of compounds able to inhibit Ebolavirus replication and/or transcription” (Antimicrob Agents Chemother, 2010).

One data set has as its system Ebolavirus. Briefly: Antiviral activity against Ebolavirus infected in african green monkey COS1 cells assessed as inhibition of viral replication after 32 hrs by luciferase reporter gene assay. The class given is functional, COS-1. Put shortly: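 Ebola minigenome assay, not live virus: COS-1 cells in suspension were batch-transfected with minireplicon and NP/VP35/L support plasmids, then plated in 96-well format. Compounds in DMSO were added at 10 μM final; DMSO-only wells served as controls. Luciferase was read after 32 h. Percent inhibition = 1 − (compound-well signal / mean DMSO-well signal) × 100.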
Background: Reporter assays use an easily measured gene product as a stand-in for the process of interest.

Data set [1] is described as follows: Cytotoxicity against african green monkey COS1 cells assessed as reduction in cell viability after 32 hrs by luminescent assay. It is filed as cell-based, COS-1. As to conditions: chlorocebus aethiops, read-out: INH. In a few lines:
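Parallel plates of batch-transfected COS-1 cells received the same compounds in DMSO (10 μM final). Cell viability was measured with the CellTiter-Glo luminescent assay to flag cytotoxicity.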

Consider `CC[C@H]1CN2CCc3cc(OC)c(OC)cc3[C@@H]2C[C@@H]1C[C@H]1NCCc2cc(O)c(OC)cc21.Cl.Cl` [CEPHAELINE DIHYDROCHLORIDE], for which the “inhibition (INH)” value in the data set with Ebolavirus was 99%. For the same molecule, the cytotoxicity at 32 h in data set [1] was determined as 14%.

`COc1cccc2c1C(=O)c1c(O)c3c(c(O)c1C2=O)C[C@@](O)(C(=O)CO)C[C@@H]3O[C@H]1C[C@H](N)[C@H](O)[C@H](C)O1.Cl` [DOXORUBICIN HYDROCHLORIDE]: the “inhibition (INH)” value with Ebolavirus was 97%. Moreover, the cytotoxicity at 32 h in data set [1] was found to be 25%.

As for `Cc1c2ccncc2c(C)c2c1[nH]c1ccccc12` [ELLIPTECINE], the “inhibition (INH)” value with Ebolavirus worked out at 99%. Further, in data set [1], the cytotoxicity at 32 h is 8%.

Take `CC[C@H]1CN2CCc3cc(OC)c(OC)cc3[C@@H]2C[C@@H]1C[C@H]1NCCc2cc(OC)c(OC)cc21.Cl.Cl` [EMETINE HYDROCHLORIDE]: in the data set with Ebolavirus, the “inhibition (INH)” value is recorded as 99%. For the same molecule, the cytotoxicity at 32 h in data set [1] stood at 3%.

`O=C1C=C2C(=CCOC2O)O1` (configuration not stated) [PATULIN]: the “inhibition (INH)” value in the data set on Ebolavirus turned out to be 89%. The cytotoxicity at 32 h in data set [1] was 20%.

Regarding `CC[C@@H](C(=O)[C@@H](C)[C@@H](O)[C@H](C)[C@@H]1O[C@@H]([C@@H](CC)C(=O)O)CC[C@@H]1C)[C@H]1O[C@]2(C=C[C@@H](O)[C@]3(CC[C@@](C)([C@H]4CC[C@](O)(CC)[C@H](C)O4)O3)O2)[C@H](C)C[C@@H]1C` [SALINOMYCIN], the “inhibition (INH)” value with Ebolavirus came to 86%. For the same molecule, in data set [1], the cytotoxicity at 32 h is 17%.
